Measurements from ChEMBL document CHEMBL1158804, “Lupane triterpenoids from Maytenus species” (J Nat Prod, 2005).
Active and inactive are the calls of the source. The calls are words filed in the database; no cut-off is given here.

Experiments:
[1] = system: HeLa; experiment: Cytotoxicity against human HeLa cells after 48 hrs by MTT assay; format: functional, cell-based
How it was run: (§1)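 Monolayers are cultured in DMEM with 5% fetal calf serum and 1% penicillin-streptomycin at 37 °C, 5% CO2 and 90% humidity. Exponentially growing cells (2 × 10^4 cells/well) are exposed to a range of compound concentrations for 48 h at 37 °C. Viability is read by colorimetric MTT reduction.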

[2] = system: Vero; experiment: Cytotoxicity against african green monkey Vero cells after 48 hrs by MTT assay; format: cell-based; conditions: Chlorocebus sabaeus; how it was run: as §1
[3] = system: Staphylococcus saprophyticus; experiment: Antibacterial activity against Staphylococcus saprophyticus CECT 235 up to 40 ug/mL by broth microdilution method; format: functional, organism-based
How it was run: (§2)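 Compounds are dissolved in DMSO. The minimal inhibitory concentration is estimated by broth microdilution.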

[4] = system: Bacillus subtilis; experiment: Antibacterial activity against Bacillus subtilis CECT 39 up to 40 ug/mL by broth microdilution method; format: functional, organism-based; how it was run: as §2
[5] = system: Salmonella; experiment: Antibacterial activity against Salmonella sp. CECT 456 up to 40 ug/mL by broth microdilution method; format: functional, organism-based; how it was run: as §2
[6] = system: HEp-2; experiment: Cytotoxicity against human Hep2 cells after 48 hrs by MTT assay; format: functional, cell-based; conditions: HEp-2, 48 h; how it was run: as §1
[7] = system: Proteus mirabilis; experiment: Antibacterial activity against Proteus mirabilis CECT170 up to 40 ug/mL by broth microdilution method; format: functional, organism-based; how it was run: as §2
[8] = system: Enterococcus faecalis; experiment: Antibacterial activity against Enterococcus faecalis CECT 795 up to 40 ug/mL by broth microdilution method; format: functional, organism-based; how it was run: as §2
[9] = system: Bacillus cereus; experiment: Antibacterial activity against Bacillus cereus CECT 496 up to 40 ug/mL by broth microdilution method; format: functional, organism-based; how it was run: as §2
[10] = system: Staphylococcus aureus; experiment: Antibacterial activity against Staphylococcus aureus ATCC 6538 up to 40 ug/mL by broth microdilution method; format: functional, organism-based; how it was run: as §2
[11] = system: Pseudomonas aeruginosa; experiment: Antibacterial activity against Pseudomonas aeruginosa AK 958 up to 40 ug/mL by broth microdilution method; format: functional, organism-based; how it was run: as §2
[12] = system: Staphylococcus epidermidis; experiment: Antibacterial activity against Staphylococcus epidermidis CECT 232 up to 40 ug/mL by broth microdilution method; format: functional, organism-based; how it was run: as §2
[13] = system: Candida albicans; experiment: Antifungal activity against Candida albicans UBC1 up to 40 ug/mL by broth microdilution method; format: functional, organism-based
How it was run: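 The yeast is grown on Sabouraud agar at 37 °C. Compounds are dissolved in DMSO, and the minimal inhibitory concentration is estimated by broth microdilution.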

[14] = system: Priestia megaterium; experiment: Antibacterial activity against Bacillus megaterium CECT 44 up to 40 ug/mL by broth microdilution method; format: functional, organism-based; how it was run: as §2
[15] = system: Mycolicibacterium smegmatis; experiment: Antibacterial activity against Mycobacterium smegmatis CECT 3032 up to 40 ug/mL by broth microdilution method; format: functional, organism-based; how it was run: as §2
[16] = system: Escherichia coli; experiment: Antibacterial activity against Escherichia coli CECT 99 up to 40 ug/mL by broth microdilution method; format: functional, organism-based; how it was run: as §2
[17] = system: Bacillus pumilus; experiment: Antibacterial activity against Bacillus pumilus CECT 29 up to 40 ug/mL by broth microdilution method; format: functional, organism-based; how it was run: as §2

SMILES	IC50 [1] [µg/mL]	IC50 [2] [µg/mL]	Activity [3]	Activity [4]	Activity [5]	IC50 [6] [µg/mL]	Activity [7]	Activity [8]	Activity [9]	Activity [10]	Activity [11]	Activity [12]	Activity [13]	Activity [14]	Activity [15]	Activity [16]	Activity [17]
C=C(C)[C@@H]1CC[C@]2(CO)CC[C@]3(C)[C@H](C[C@@H](O)[C@@H]4[C@@]5(C)CC[C@@H](O)C(C)(C)[C@@H]5CC[C@]43C)[C@@H]12	> 10	> 10	inactive	inactive	inactive	> 10	inactive	inactive	inactive	inactive	inactive	inactive	inactive	inactive	inactive	inactive	inactive
C=C(C)[C@@H]1CC[C@]2(CO)CC[C@]3(C)[C@@H](CC[C@@H]4[C@@]5(C)CCC(=O)C(C)(C)[C@@H]5[C@H](O)C[C@]43C)[C@@H]12	> 10	> 10	inactive	inactive	inactive	> 10	inactive	inactive	inactive	inactive	inactive	inactive	inactive	inactive	inactive	inactive	inactive
C=C(C)[C@@H]1CC[C@]2(C)CC[C@]3(C)[C@@H](C[C@@H](O)[C@@H]4[C@@]5(C)CCC(=O)C(C)(C)[C@@H]5CC[C@]43C)[C@@H]12 [RIGIDENOL]	> 10	> 10	inactive	inactive	inactive	> 10	inactive	inactive	inactive	inactive	inactive	inactive	inactive	inactive	inactive	inactive	inactive
C=C(C)[C@@H]1CC[C@]2(C)CC[C@]3(C)[C@@H](C[C@@H](O)[C@@H]4[C@@]5(C)[C@H](O)C[C@H](O)C(C)(C)[C@@H]5CC[C@]43C)[C@@H]12 [NEPETICIN]	< 10	< 10	inactive	inactive	inactive	< 10	inactive	inactive	inactive	inactive	inactive	inactive	inactive	inactive	inactive	inactive	inactive
CC(=O)[C@@H]1CC[C@]2(CO)CC[C@]3(C)[C@@H](CC[C@@H]4[C@@]5(C)CC[C@H](O)C(C)(C)[C@@H]5CC[C@]43C)[C@@H]12 [MESSAGENIN]	> 10	> 10	inactive	inactive	inactive	> 10	inactive	inactive	inactive	inactive	inactive	inactive	inactive	inactive	inactive	inactive	inactive
